Data taken from ChEMBL document CHEMBL1149231, “2,5-Dihydropyrazolo[4,3-c]pyridin-3-ones: functionally selective benzodiazepine binding site ligands on the GABAA receptor” (Bioorg Med Chem Lett, 2004).

Columns and labels:
Format in all cases: cell-based
[1] = target: T1, GABA-A receptor; alpha-1/beta-3/gamma-2 (Homo sapiens) (UniProt P14867+P18507+P28472); test: Efficacy against human GABA-A receptor alpha-1-beta-3-gamma-2 subunits expressed in L(tk-) cells by whole-cell patch-clamp
How it was run: (§1)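 Whole-cell patch-clamp of L(tk-) cells stably expressing cloned human α1β3γ2, α2β3γ2 or α3β3γ2 receptors; full concentration-effect curves built; means ± SEM, n = 3-7.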

[2] = target: T2, GABA-A receptor; alpha-3/beta-3/gamma-2 (Homo sapiens, UniProt P18507+P28472+P34903); test: In vitro displacement of [3H]Ro-151788 from human GABA-A receptor alpha-3-beta-3-gamma-2 subunits expressed in L(tk-) cells
T2 sequence (P18507 whole entry): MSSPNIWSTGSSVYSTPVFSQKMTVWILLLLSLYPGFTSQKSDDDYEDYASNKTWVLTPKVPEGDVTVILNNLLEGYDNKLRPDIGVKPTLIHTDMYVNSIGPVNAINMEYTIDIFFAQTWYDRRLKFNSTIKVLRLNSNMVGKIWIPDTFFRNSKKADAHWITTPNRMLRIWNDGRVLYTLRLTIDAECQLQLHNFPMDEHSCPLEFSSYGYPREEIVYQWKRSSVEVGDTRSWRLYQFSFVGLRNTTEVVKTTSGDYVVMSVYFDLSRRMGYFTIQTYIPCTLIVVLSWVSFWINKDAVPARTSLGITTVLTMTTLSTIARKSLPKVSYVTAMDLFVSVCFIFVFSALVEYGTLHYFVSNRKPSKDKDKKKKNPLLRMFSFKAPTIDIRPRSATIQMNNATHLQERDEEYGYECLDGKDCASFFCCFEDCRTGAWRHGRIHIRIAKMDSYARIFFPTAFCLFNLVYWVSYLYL
T2 sequence (P28472 whole entry): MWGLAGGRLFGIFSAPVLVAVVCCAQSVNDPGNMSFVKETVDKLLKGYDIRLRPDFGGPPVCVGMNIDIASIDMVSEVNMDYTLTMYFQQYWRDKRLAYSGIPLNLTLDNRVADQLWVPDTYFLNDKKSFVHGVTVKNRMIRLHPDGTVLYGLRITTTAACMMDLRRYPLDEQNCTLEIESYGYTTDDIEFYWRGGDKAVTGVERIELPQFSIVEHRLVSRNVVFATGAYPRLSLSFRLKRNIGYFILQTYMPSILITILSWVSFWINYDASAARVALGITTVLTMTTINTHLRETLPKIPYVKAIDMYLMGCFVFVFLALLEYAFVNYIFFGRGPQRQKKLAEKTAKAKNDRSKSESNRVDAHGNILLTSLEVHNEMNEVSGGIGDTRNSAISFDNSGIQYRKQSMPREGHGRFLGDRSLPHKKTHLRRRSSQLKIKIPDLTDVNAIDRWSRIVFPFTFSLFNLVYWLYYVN
T2 sequence (P34903 whole entry): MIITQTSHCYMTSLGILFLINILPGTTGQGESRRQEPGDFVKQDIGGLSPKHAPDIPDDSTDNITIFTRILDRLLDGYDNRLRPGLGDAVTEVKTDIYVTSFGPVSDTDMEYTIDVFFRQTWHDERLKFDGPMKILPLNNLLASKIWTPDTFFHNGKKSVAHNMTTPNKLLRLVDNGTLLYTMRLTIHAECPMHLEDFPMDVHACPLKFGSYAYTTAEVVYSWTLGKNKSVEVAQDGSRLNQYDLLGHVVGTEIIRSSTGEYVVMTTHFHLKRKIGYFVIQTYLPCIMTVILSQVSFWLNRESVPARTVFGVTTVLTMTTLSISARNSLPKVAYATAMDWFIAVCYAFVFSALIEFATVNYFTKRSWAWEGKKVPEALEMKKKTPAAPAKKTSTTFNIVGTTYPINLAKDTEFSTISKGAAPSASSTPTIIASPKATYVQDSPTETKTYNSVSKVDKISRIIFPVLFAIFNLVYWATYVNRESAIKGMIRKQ
How it was run: (§2)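 Binding to cloned human α1β3γ2, α2β3γ2 or α3β3γ2 receptors stably expressed in L(tk-) cells, measured as displacement of [3H]Ro15-1788; means ± SEM, n = 3-7.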

[3] = target: T1, GABA-A receptor; alpha-1/beta-3/gamma-2 (Homo sapiens); test: Efficacy was determined against gamma-aminobutyric acid A receptor, alpha 1 expressed in Xenopus oocytes; settings: Oocyte
How it was run: (§3)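 Cloned human α1β3γ2, α2β3γ2 or α3β3γ2 receptors transiently expressed in Xenopus oocytes; two-electrode voltage clamp; modulation of GABA EC20 current by a single test-compound concentration (nM, given per value); means ± SEM, n = 3-7.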

[4] = target: T3, GABA-A receptor; alpha-3/beta-3/gamma-2 (Homo sapiens) (UniProt P18507+P28472+P34903); test: Efficacy against human GABA-A receptor alpha-3-beta-3-gamma-2 subunits expressed in L(tk-) cells by whole-cell patch-clamp; how it was run: as §1
[5] = target: T3, GABA-A receptor; alpha-3/beta-3/gamma-2 (Homo sapiens); test: Efficacy was determined against Gamma-aminobutyric acid A receptor, alpha 3 expressed in Xenopus oocytes; settings: Oocyte; how it was run: as §3
[6] = target: T4, GABA-A receptor; alpha-1/beta-3/gamma-2 (Homo sapiens, UniProt P14867+P18507+P28472); test: In vitro binding affinity against gamma-aminobutyric acid A receptor, alpha 1 expressed in L(tk) cells by displacement of [3H]Ro-151788; how it was run: as §2
T4 sequence (P14867 whole entry): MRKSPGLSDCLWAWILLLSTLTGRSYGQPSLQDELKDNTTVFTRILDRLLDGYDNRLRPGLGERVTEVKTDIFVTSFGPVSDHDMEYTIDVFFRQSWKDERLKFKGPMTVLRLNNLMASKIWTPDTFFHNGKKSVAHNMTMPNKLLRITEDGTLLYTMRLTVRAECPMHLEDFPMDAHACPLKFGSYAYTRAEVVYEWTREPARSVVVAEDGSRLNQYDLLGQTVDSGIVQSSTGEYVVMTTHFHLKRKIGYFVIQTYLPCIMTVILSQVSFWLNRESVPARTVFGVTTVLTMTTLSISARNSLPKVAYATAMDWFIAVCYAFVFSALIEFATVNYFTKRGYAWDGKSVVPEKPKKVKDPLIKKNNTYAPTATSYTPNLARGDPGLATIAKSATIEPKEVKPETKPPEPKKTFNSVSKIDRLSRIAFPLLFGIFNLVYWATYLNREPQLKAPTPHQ
T4 sequence (P18507 whole entry): T2 sequence (P18507 whole entry)
T4 sequence (P28472 whole entry): T2 sequence (P28472 whole entry)

[7] = target: T2, GABA-A receptor; alpha-3/beta-3/gamma-2; test: In vitro binding affinity against Gamma-aminobutyric acid A receptor, alpha 3 expressed in L(tk) cells by displacement of [3H]Ro-151788; how it was run: as §2
[8] = target: T5, GABA-A receptor; alpha-2/beta-3/gamma-2 (Homo sapiens) (UniProt P18507+P28472+P47869); test: Efficacy against human GABA-A receptor alpha-2-beta-3-gamma-2 subunits expressed in L(tk-) cells by whole-cell patch-clamp; how it was run: as §1
[9] = target: T5, GABA-A receptor; alpha-2/beta-3/gamma-2 (Homo sapiens); test: Efficacy relative to GABA EC20 against human GABA-A receptor alpha-2-beta-3-gamma-2 subunits expressed in Xenopus oocytes; settings: Oocyte; how it was run: as §3
[10] = target: T6, GABA-A receptor; alpha-2/beta-3/gamma-2 (Homo sapiens, UniProt P18507+P28472+P47869); test: In vitro displacement of [3H]Ro-151788 from human GABA-A receptor alpha-2-beta-3-gamma-2 subunits expressed in L(tk-) cells; how it was run: as §2
T6 sequence (P18507 whole entry): T2 sequence (P18507 whole entry)
T6 sequence (P28472 whole entry): T2 sequence (P28472 whole entry)
T6 sequence (P47869 whole entry): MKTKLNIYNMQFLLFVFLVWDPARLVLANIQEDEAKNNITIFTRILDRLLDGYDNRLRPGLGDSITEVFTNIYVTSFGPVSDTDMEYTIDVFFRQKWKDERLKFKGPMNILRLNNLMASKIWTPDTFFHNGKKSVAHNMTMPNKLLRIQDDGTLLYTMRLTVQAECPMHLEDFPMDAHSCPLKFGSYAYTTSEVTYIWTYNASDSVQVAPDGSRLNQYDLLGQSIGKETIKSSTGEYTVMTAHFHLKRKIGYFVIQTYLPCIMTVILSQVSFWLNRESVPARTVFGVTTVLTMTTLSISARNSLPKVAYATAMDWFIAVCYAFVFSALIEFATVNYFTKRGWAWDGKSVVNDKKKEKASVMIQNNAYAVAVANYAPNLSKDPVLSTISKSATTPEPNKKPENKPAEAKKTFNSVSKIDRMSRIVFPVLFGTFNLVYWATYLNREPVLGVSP

Efficacy [1] [%] | Ki [2] [nM] | Efficacy [3] [%] | Efficacy [4] [%] | Efficacy [5] [%] | Ki [6] [nM] | Ki [7] [nM] | Efficacy [8] [%] | Efficacy [9] [%] | Ki [10] [nM] | Compound
-4.3 | 2.19 | 19 | 54 | 62 | 1.13 | – | – | – | – | Oc1c2cnc3c(c2nn1-c1ccc(OC2CC2)cc1)CCCC3
– | – | -39 | – | -7 | 0.57 | 1.14 | – | – | – | Oc1c2cnc3c(c2nn1-c1ccccn1)CCCC3
– | – | 9 | – | 25 | 0.38 | 0.89 | – | – | – | Oc1c2c(nn1-c1ccc(OC(F)F)cc1)C1CSCCC1N=C2 (centres undefined)
– | – | 14 | – | 35 | 7.33 | 4.7 | – | – | – | Oc1c2cnc3c(c2nn1-c1ccc(OC(F)(F)F)cc1)CCCC3
– | – | 15 | – | 55 | 0.31 | 0.61 | – | – | – | COc1ccc(-n2nc3c4c(ncc3c2O)CCCC4)cc1
– | – | 19 | – | 51 | 0.44 | 1.12 | – | – | – | Oc1c2c(nn1-c1ccc(Cl)cc1)C1CCCC1N=C2 (centres undefined)
– | – | -2 | – | 33 | 0.29 | 0.65 | – | – | – | Oc1c2cnc3c(c2nn1-c1ccc(F)cc1)CCCC3
– | – | 111 | – | 123 | 0.45 | 7.45 | – | – | – | Oc1c2c(nn1-c1ccc(Cl)cc1)C1CN(CC3CC3)CCC1N=C2 (centres undefined)
– | – | 11 | – | 32 | 1.55 | 6.4 | – | – | – | Oc1c2c(nn1-c1ccc(OC(F)F)cc1)C1COCCC1N=C2 (centres undefined)
2 | – | 21 | 34 | 56 | 1 | 2.25 | – | – | – | Oc1c2cnc3c(c2nn1-c1ccc(OC(F)F)cc1)CCCC3
– | – | 49 | – | 36 | 1.3 | 2.55 | – | – | – | Oc1c2cnc3c(c2nn1-c1ccc(OC2CCC2)cc1)CCCC3
– | – | 23 | – | 87 | 1.06 | 4.27 | – | – | – | Oc1c2c(nn1-c1ccc(Cl)cc1)C1CCCCCC1N=C2 (centres undefined)
17 | – | 12 | 70 | 93 | 0.19 | 1.03 | 43 | 61 | 0.77 | O=c1c2c[nH]c3c(c-2nn1-c1ccc(Cl)cc1)CCCC3
– | – | 131 | – | 199 | 0.18 | 0.56 | – | – | – | Oc1c2c(nn1-c1ccc(Cl)cc1)C1CN(Cc3ccncc3)CCC1N=C2 (centres undefined)
– | – | 49 | – | 2.3 | 3.15 | 5.4 | – | – | – | O=C(Cc1cccnc1)N1CCC2N=Cc3c(nn(-c4ccc(Cl)cc4)c3O)C2C1 (centres undefined)
